Assay results published in ChEMBL document CHEMBL2062496, “Identification of a sirtuin 3 inhibitor that displays selectivity over sirtuin 1 and 2” (Eur J Med Chem, 2012).

Key:
HCT-116 = assay: Growth inhibition of human HCT116 cells assessed as cell growth at 10 uM after 48 hrs by MTT assay; values are per cent of control; settings: HCT-116, 48 h
HT-29 = assay: Growth inhibition of human HT-29 cells assessed as cell growth at 10 uM after 48 hrs by MTT assay; values are per cent of control; settings: HT-29, 48 h
SF-295 = assay: Growth inhibition of human SF295 cells assessed as cell growth at 10 uM after 48 hrs by MTT assay; values are per cent of control; settings: SF-295, 48 h
EKVX = assay: Growth inhibition of human EKVX cells assessed as cell growth at 10 uM after 48 hrs by MTT assay; values are per cent of control
NCI-H322M = assay: Growth of human NCI-H322M cells assessed as cell growth at 10 uM after 48 hrs by MTT assay
[1] = Growth inhibition of human NCI-ADR-RES cells assessed as cell growth at 10 uM after 48 hrs by MTT assay; values are per cent of control
MDA-MB-435 = assay: Growth inhibition of human MDA-MB-435 cells assessed as cell growth at 10 uM after 48 hrs by MTT assay; values are per cent of control; settings: MDA-MB-435, 48 h
[2] = target: T1, NAD-dependent protein deacetylase sirtuin-2 (Homo sapiens) (UniProt Q8IXJ6); assay: Inhibition of human SIRT2 assessed as enzyme activity using Fluor-de-Lys as substrate at 1 mM by fluorometry; parameters: scale not given: the % may be the effect or the level left
T1 sequence (whole entry): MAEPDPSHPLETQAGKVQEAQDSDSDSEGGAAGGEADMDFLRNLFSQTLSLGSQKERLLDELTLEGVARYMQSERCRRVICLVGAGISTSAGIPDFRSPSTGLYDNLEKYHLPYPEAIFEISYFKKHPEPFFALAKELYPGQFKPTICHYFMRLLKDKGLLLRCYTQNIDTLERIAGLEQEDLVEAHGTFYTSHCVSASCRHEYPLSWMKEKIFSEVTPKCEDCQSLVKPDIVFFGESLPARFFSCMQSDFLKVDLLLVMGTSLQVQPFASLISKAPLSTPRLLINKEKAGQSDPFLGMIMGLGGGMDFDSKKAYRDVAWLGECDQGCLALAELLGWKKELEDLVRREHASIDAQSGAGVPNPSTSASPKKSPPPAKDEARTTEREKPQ
Outline: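 Commercial Fluor-de-Lys kit, substrate human p53 379–382 peptide (Arg-His-Lys-Lys(Ac)). Human Sirt1 or Sirt2 was incubated with substrate, NAD+ and compound at 1 mM, also tested at 100 µM. Fluorescence scales with Lys382 deacetylation. Activity is expressed relative to control, mean ± S.E.M. of 3–4 replicates.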

MDA-MB-231 = assay: Growth inhibition of human MDA-MB-231 cells assessed as cell growth at 10 uM after 48 hrs by MTT assay; values are per cent of control; settings: MDA-MB-231, 48 h
OVCAR-5 = assay: Growth inhibition of human OVCAR5 cells assessed as cell growth at 10 uM after 48 hrs by MTT assay; values are per cent of control; settings: OVCAR-5, 48 h
OVCAR-3 = assay: Growth inhibition of human OVCAR3 cells assessed as cell growth at 10 uM after 48 hrs by MTT assay; values are per cent of control; settings: OVCAR-3, 48 h
PC-3 = assay: Growth inhibition of human PC3 cells assessed as cell growth at 10 uM after 48 hrs by MTT assay; values are per cent of control; settings: PC-3, 48 h
CAKI-1 = assay: Growth inhibition of human Caki1 cells assessed as cell growth at 10 uM after 48 hrs by MTT assay; values are per cent of control; settings: CAKI-1, 48 h
RXF 393 = assay: Growth inhibition of human RXF393 cells assessed as cell growth at 10 uM after 48 hrs by MTT assay; values are per cent of control; settings: RXF 393, 48 h
HL-60(TB) = assay: Growth inhibition of human HL-60(TB) cells assessed as cell growth at 10 uM after 48 hrs by MTT assay; type: functional; settings: HL-60, 48 h, read-out: GI
TK-10 = assay: Growth inhibition of human TK10 cells assessed as cell growth at 10 uM after 48 hrs by MTT assay; values are per cent of control; settings: TK-10, 48 h
LOX IMVI = assay: Growth inhibition of human LOXIMVI cells assessed as cell growth at 10 uM after 48 hrs by MTT assay; values are per cent of control
DU-145 = assay: Growth inhibition of human DU145 cells assessed as cell growth at 10 uM after 48 hrs by MTT assay; values are per cent of control; settings: DU-145, 48 h
HOP-92 = assay: Growth of human HOP92 cells assessed as cell growth at 10 uM after 48 hrs by MTT assay; settings: HOP-92, 48 h
SW-620 = assay: Growth inhibition of human SW620 cells assessed as cell growth at 10 uM after 48 hrs by MTT assay; values are per cent of control; settings: SW-620, 48 h
IGROV-1 = assay: Growth inhibition of human IGROV1 cells assessed as cell growth at 10 uM after 48 hrs by MTT assay; values are per cent of control; settings: IGROV-1, 48 h
T47D = assay: Growth inhibition of human T47D cells assessed as cell growth at 10 uM after 48 hrs by MTT assay; values are per cent of control
SNB-19 = assay: Growth inhibition of human SNB19 cells assessed as cell growth at 10 uM after 48 hrs by MTT assay; values are per cent of control; settings: SNB-19, 48 h
SNB-75 = assay: Growth of human SNB75 cells assessed as cell growth at 10 uM after 48 hrs by MTT assay; settings: SNB-75, 48 h

Work on `c1cncc(-c2cnn[nH]2)c1` yielded a growth, % of control at 10 µM (HCT-116) of 82.4%, a growth, % of control at 10 µM (HT-29) of 39.9% and a growth, % of control at 10 µM (SF-295) of 107%. The growth, % of control at 10 µM (EKVX) was 76.4%, the growth, % of control at 10 µM (NCI-H322M) was 104% and the growth, % of control at 10 µM [1] was 71.3%. For the same molecule, the growth, % of control at 10 µM (MDA-MB-435) was 56%, the Activity [2] was 92% and the growth, % of control at 10 µM (MDA-MB-231) was 103%. The growth, % of control at 10 µM (OVCAR-5) was 100%, the growth, % of control at 10 µM (OVCAR-3) was 89.5% and the growth, % of control at 10 µM (PC-3) was 88.5%. It also gave a growth, % of control at 10 µM (CAKI-1) of 95.1%, a growth, % of control at 10 µM (RXF 393) of 98.6% and an inhibition of growth at 10 µM (HL-60(TB)) of 92.9%. It also gave a growth, % of control at 10 µM (TK-10) of 103%, a growth, % of control at 10 µM (LOX IMVI) of 102% and a growth, % of control at 10 µM (DU-145) of 96.3%. The growth, % of control at 10 µM (HOP-92) was 80.8%, the growth, % of control at 10 µM (SW-620) was 106% and the growth, % of control at 10 µM (IGROV-1) was 113%. The growth, % of control at 10 µM (T47D) was 102%, the growth, % of control at 10 µM (SNB-19) was 102% and the growth, % of control at 10 µM (SNB-75) was 93%.
